Assay outcomes from PubChem BioAssay.
In the library only some 2.2% were active in any assay of this set; here they are far more common.
Ba/F3 V617F tox = reduce viability of Ba/F3 cells dependent on JAK2V617F; Ba/F3 EpoR-JAK2V617F viability, ATP luminescence; AID 1446; inhibition, % at 5.6 µM; hit rate 1.1% among 220,000;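 active means inhibition above the campaign mean plus 3 SD over all tested compounds, cut at about 24% in these data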;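 further: cytokine-independent growth of Ba/F3 cells driven by EpoR plus mutant JAK2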
bCat nuc transl = modulators of beta-catenin nuclear translocation; HeLa beta-catenin nuclear translocation, immunofluorescence imaging; nuclear translocation activity, % at 5 µM; hit rate 0.3% among 190,000;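 active means nuclear translocation activity above 50% at 5 µM, with a well cell count of 50 or more; inconclusive means wells under 50 cells across six images, flagged as toxic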;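 further: per-cell ratio of nuclear to cytoplasmic median beta-catenin stain intensity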
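Test system: HeLa cells, endogenous beta-catenin; Compound: single 5 µM dose plus 0.02–20 µM confirmation series; Times: compound exposure 24 h at 37°C; Signal: fluorescence imaging of beta-catenin antibody stain plus DAPI; Read-out: % activation, nuclear-to-cytoplasmic median beta-catenin signal ratio per cell.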
APP 5UTR inh = APP translation inhibition | SH-SY5Y APP 5'UTR-luciferase reporter, luminescence | inhibition, % at 2 µM | hit rate 0.82% among 190,000 | AID 1285;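 active means inhibition above a set limit, derived from the sample mean plus 3 SD, cut at about 45% in these data; inconclusive means one replicate passes the limit while the other fails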
MT stabilize HCS = stabilizes microtubules in HeLa cells; AID 2205; HeLa tubulin immunostaining HCS, 24 h; share of cells brighter than vehicle mean+2SD; hit rate 0.83% among 200,000; % tubulin-high responders, % at 10 µM;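 active means plate Z-score above 3 for both tubulin-high and condensed-nucleus cell shares, with cell loss under 80%, at 10 µM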;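 further: anti alpha tubulin signal scored within the nucleus-defined area of each cell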
IEC-6 cytotox = counter-screen for KLF5 inhibitors: cytotoxicity in IEC-6 cells | IEC-6 cytotoxicity, luminescence viability | inhibition, % at 5 µM | hit rate 0.78% among 290,000
BaF3 tox = counter-screen for JAK2V617F inhibitors: parental Ba/F3 viability inhibitors | hit rate 1.1% among 220,000 | inhibition, % at 5.6 µM | CellTiter-Glo ATP luminescence;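 active means inhibition above a per-campaign cutoff, the mean inhibition of all tested compounds plus 3 SD, cut at about 27% in these data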
IEC-6 tox confirm = confirmation of cytotoxic compounds in rat IEC-6 intestinal epithelial cells. IEC-6 rat intestinal epithelial viability, luminescence. shares compounds with IEC-6 cytotox. inhibition, % at 5 µM. AID 1907. hit rate 63% among 1,900
Hits are given with their value; 0 = inactive; ? = inconclusive; - = no result shown. Unless noted, no stated cut-off is given here; in the data, active means inhibition above about 22%; inactive means the rest.

SMILES	Ba/F3 V617F tox	bCat nuc transl	APP 5UTR inh	MT stabilize HCS	IEC-6 cytotox	BaF3 tox	IEC-6 tox confirm
COc1cc(-c2noc(C)c2-c2ccc3[nH]ccc3c2)cc(OC)c1OC	-	-	-	-	89.0	-	59.9
COC(=O)c1ccccc1NC1=C/C(=N\S(=O)(=O)c2ccc(C(=O)O)cc2)c2ccccc2C1=O	-	-	-	-	28.1	-	0
CCC(C)(C)n1c(=O)[nH]c2c(c1=O)CCC2	0	0	0	0	0	0	-
COc1ccc(OC)c(C(=O)c2ccc(C(=O)Nc3ccc(NC(C)=O)cc3)cc2)c1	-	-	-	-	0	-	-
COc1ccc(S(=O)(=O)n2cnc3ccccc32)cc1OC	-	-	-	-	0	-	-
CCCCc1nc2cc(C(=O)N3CCCCC3CCNC(C)=O)ccc2o1 (centres undefined)	-	-	-	-	0	-	-
COc1cccc(-c2cc3nc(-c4ccccc4)cc(=O)n3[nH]2)c1	-	-	-	-	78.3	-	53.4
Cc1cc(C)c(NC(=O)Cn2nnc(C(=O)NCc3ccc4c(c3)OCO4)c2N)c(C)c1	-	-	-	-	0	-	-
Cc1ccn2c(C(=O)CSc3ccccc3Cl)c(C)nc2c1	0	0	0	0	40	0	38
S=c1nc(NCCc2ccccc2Cl)c2ccccc2[nH]1	-	-	-	-	24	-	0
COc1ccccc1N1C(N)=NC(N)=NC12CCCCC2	-	-	-	-	0	-	-
COCCN(C(=O)Nc1ccccc1OC)c1nc2ccccc2s1	-	-	-	-	45	-	31
C/C(=N\NC(=O)CC1N=C(Cc2ccccc2)NNC1=O)c1ccccc1 (centres undefined)	0	0	0	0	0	0	-
Cc1oc2c(c1C(=O)NCc1cccnc1)C(=O)c1ccccc1C2=O	93.9	?	95.2	0	101.5	101.4	104.5
CCOc1ccc(C(=O)C(CCC(CN(C)C)C(=O)c2ccc(OCC)cc2)CN(C)C)cc1 (centres undefined)	100.9	0	92.5	0	29.4	40.0	26.8
CCN(CC)/C(=N\S(=O)(=O)c1ccc(F)cc1)c1ccccc1	-	-	-	-	0	-	-
CCOC(=O)C1=C(CC)Nc2ccccc2N=C1NC(=O)c1oc2ccccc2c1C	0	0	0	0	0	0	-
CC(C)C/C(O)=C/c1nc2cc(Cl)ccc2oc1=O	0	0	0	0	0	0	-
CC1CCCCN1C(=O)CCc1nnc(Cc2c[nH]c3ccccc23)o1 (centres undefined)	0	0	0	0	0	0	-
Cc1ccc(NC(=O)Cn2c(=O)cnc3ccccc32)cc1S(=O)(=O)N(C)C	0	0	0	0	25	0	0
C/C(=N\NC(=O)COc1cc(C)cc(C)c1)c1cccc(NC(=O)C2CCC2)c1	-	-	-	-	0	-	-
O=C(N/N=C/c1ccc2c(c1)OCO2)c1cccc2ccccc12	-	-	-	-	28	-	25
COc1cc(C(=O)NCC(=O)N2CCN(S(=O)(=O)c3cc(C)ccc3C)CC2)cc(OC)c1OC	-	-	-	-	30	-	0
CCn1c(SCC(=O)N2CCc3ccccc3C2)nc2c1c(=O)n(C)c(=O)n2C	0	0	0	0	0	0	-
Cn1c(=O)c2c(nc(NCc3cccnc3)n2Cc2cccc(C(F)(F)F)c2)n(C)c1=O	52.6	0	0	0	25.2	53.4	24.8
SMILES	Ba/F3 V617F tox	bCat nuc transl	APP 5UTR inh	MT stabilize HCS	IEC-6 cytotox	BaF3 tox	IEC-6 tox confirm
Cc1ccc(NC(=S)c2nc3ccccc3[nH]2)c(C)c1	0	0	0	0	0	0	-
CN(C)c1nc(Nc2ccc(F)cc2)nc(Oc2ccc(F)cc2)n1	-	-	-	-	0	-	-
O=C(Cc1n[nH]c(=O)c2ccccc12)OCC(=O)c1ccc2c(c1)OCCO2	83	0	95	21	89	82	60
c1ccc(-c2nnc3sc(-c4ccncc4)nn23)cc1	0	-	0	0	0	0	-
Cc1ccc(CS(=O)(=O)c2ncc(Cl)c(C(=O)Nc3nnc(C(C)C)s3)n2)cc1	-	-	-	-	36	-	0
CCN(C1CCCCC1)S(=O)(=O)c1ccc(S(=O)(=O)NCCc2ccncc2)cc1	0	0	0	0	0	0	-
CCCCCCCCNc1ncnc2ccccc12	70	0	0	0	27	63	0
O=C1NC(c2ccc(Br)cc2)Nc2ccccc21 (centres undefined)	-	-	-	-	33	-	33
COc1ccc(-c2ccnc(-c3ccncc3)n2)cc1	0	0	-	-	30	0	0
